Where two headings read alike, the source gives them in different places.
Columns and labels:
[1] = target: hERG channel (Homo sapiens, UniProt Q12809)
[2] = target: V1A (Homo sapiens, UniProt P37288); test: NIMH PDSP receptor binding assay; details: read-out: % Inhibition of Binding at 10 μM D-578
[3] = target: 5HT7 (Homo sapiens, UniProt P34969); test: NIMH PDSP receptor binding assay; details: read-out: % Inhibition of Binding at 10 μM D-578
[4] = target: D4 (Homo sapiens, UniProt P21917); test: NIMH PDSP receptor binding assay; details: read-out: % Inhibition of Binding at 10 μM D-578
[5] = target: Oxytocin (Homo sapiens, UniProt P30559); test: NIMH PDSP receptor binding assay
Oxytocin, sequence (P30559 whole entry): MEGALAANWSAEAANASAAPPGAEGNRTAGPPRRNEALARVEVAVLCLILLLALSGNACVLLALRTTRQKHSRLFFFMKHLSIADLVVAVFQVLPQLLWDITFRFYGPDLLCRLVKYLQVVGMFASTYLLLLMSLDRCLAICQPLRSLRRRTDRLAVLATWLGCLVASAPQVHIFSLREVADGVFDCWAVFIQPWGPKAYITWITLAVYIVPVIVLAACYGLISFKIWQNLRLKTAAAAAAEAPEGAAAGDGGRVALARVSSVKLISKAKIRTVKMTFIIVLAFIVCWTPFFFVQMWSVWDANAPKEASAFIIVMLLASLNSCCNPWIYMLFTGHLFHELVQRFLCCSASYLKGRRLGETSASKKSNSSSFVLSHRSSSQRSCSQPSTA

[6] = target: Alpha1A (Homo sapiens, UniProt P35348); test: NIMH PDSP receptor binding assay; details: read-out: % Inhibition of Binding at 10 μM D-578
[7] = target: 5HT3 (Homo sapiens, UniProt P46098); test: NIMH PDSP receptor binding assay; details: read-out: % Inhibition of Binding at 10 μM D-578
[8] = target: H4 (Homo sapiens, UniProt Q9H3N8); test: NIMH PDSP receptor binding assay; details: read-out: % Inhibition of Binding at 10 μM D-578
[9] = target: M5 (Homo sapiens, UniProt P08912); test: biochemical; type: binding
[10] = target: H1 (Homo sapiens, UniProt P35367); test: NIMH PDSP receptor binding assay; details: read-out: % Inhibition of Binding at 10 μM D-578
[11] = target: 5HT1a (Homo sapiens, UniProt P08908); test: NIMH PDSP receptor binding assay; details: read-out: % Inhibition of Binding at 10 μM D-578
[12] = target: Alpha2B (Homo sapiens, UniProt P18089); test: NIMH PDSP receptor binding assay; details: read-out: % Inhibition of Binding at 10 μM D-578
[13] = target: Alpha1B (Homo sapiens, UniProt P35368); test: NIMH PDSP receptor binding assay; details: read-out: % Inhibition of Binding at 10 μM D-578
[14] = target: Beta3 (Homo sapiens, UniProt P13945); test: NIMH PDSP receptor binding assay
[15] = target: D1 (Homo sapiens, UniProt P21728); test: NIMH PDSP receptor binding assay; details: read-out: % Inhibition of Binding at 10 μM D-578
[16] = system: conditioned fear behavior; test: Single prolonged stress; type: in vivo, rat; details: SPS rats, D-578 10 mg/kg, paroxetine 5 mg/kg; for Freezing behavior during the extinction retention session (SPS-induced deficit) / Freezing behavior during the extinction session (SPS-induced deficit): i.p. 90 min prior to each session; for Shock reactivity during acquisition compared to the control group: i.p., five 1 mA shocks
[17] = target: D3 (Homo sapiens, UniProt P35462); test: NIMH PDSP receptor binding assay
D3, sequence (P35462 whole entry): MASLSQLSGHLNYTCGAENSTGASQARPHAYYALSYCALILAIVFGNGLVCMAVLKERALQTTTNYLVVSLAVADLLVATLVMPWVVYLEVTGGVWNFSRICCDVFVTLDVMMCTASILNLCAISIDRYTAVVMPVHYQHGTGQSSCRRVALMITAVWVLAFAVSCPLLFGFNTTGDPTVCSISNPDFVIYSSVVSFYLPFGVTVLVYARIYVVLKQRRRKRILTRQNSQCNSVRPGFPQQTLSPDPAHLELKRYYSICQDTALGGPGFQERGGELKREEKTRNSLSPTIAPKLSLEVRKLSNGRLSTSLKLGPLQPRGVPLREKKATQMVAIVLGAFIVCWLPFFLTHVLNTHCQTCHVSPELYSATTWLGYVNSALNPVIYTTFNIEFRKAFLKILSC

[18] = target: Alpha1D (Homo sapiens, UniProt P25100); test: NIMH PDSP receptor binding assay; details: read-out: % Inhibition of Binding at 10 μM D-578
[19] = target: 5HT2b (Homo sapiens, UniProt P41595); test: NIMH PDSP receptor binding assay
[20] = target: V1B (Homo sapiens, UniProt P47901); test: NIMH PDSP receptor binding assay; details: read-out: % Inhibition of Binding at 10 μM D-578
[21] = target: mGlur5 (Rattus norvegicus, UniProt P31424); test: NIMH PDSP receptor binding assay; details: read-out: % Inhibition of Binding at 10 μM D-578
[22] = system: locomotor activity; test: Locomotor activity test; type: in vivo, rat; details: 25 mg/kg oral, rats, up to 120 min
How it was run: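 Sprague-Dawley rats were acclimated for 1 h in automated activity chambers, then dosed by oral gavage with test compound (25 mg/kg) or vehicle. Distance travelled was recorded for 2 h after dosing, matching the forced-swim timing. n = 4-7 rats/group.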

[23] = target: κ-opioid (Homo sapiens, UniProt P41145); test: NIMH PDSP receptor binding assay
[24] = system: GABA A; test: NIMH PDSP receptor binding assay; details: [3H]Muscimol, mean of 4 determinations
[25] = target: 5HT1b (Homo sapiens, UniProt P28222); test: NIMH PDSP receptor binding assay; details: read-out: % Inhibition of Binding at 10 μM D-578
[26] = target: 5HT5a (Homo sapiens, UniProt P47898); test: NIMH PDSP receptor binding assay; details: read-out: % Inhibition of Binding at 10 μM D-578
[27] = target: Beta2 (Homo sapiens, UniProt P07550); test: NIMH PDSP receptor binding assay
[28] = target: PBR (Rattus norvegicus, UniProt P16257); test: NIMH PDSP receptor binding assay; details: read-out: % Inhibition of Binding at 10 μM D-578
[29] = target: M3 (Homo sapiens, UniProt P20309); test: biochemical; details: read-out: % Inhibition of Binding at 10 μM D-578
[30] = target: μ-Opioid (Homo sapiens, UniProt P35372); test: NIMH PDSP receptor binding assay; details: read-out: % Inhibition of Binding at 10 μM D-578
[31] = system: immobility in the forced swimming test; test: Forced swimming test in rats after oral administration; type: in vivo, rat; details: for Immobility in the rat forced swimming test compared to vehicle: sub-chronic, 1 h before test, mesylate salt
How it was run: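 Male Sprague-Dawley rats (200-225 g), naive, used once, were given a Porsolt two-session test. The pretest was a 15 min swim and the test a 5 min swim 24 h later, in a 24.5 × 35.5 cm cylinder with 22 cm water at 24-25 °C. Mesylate salt in 3% β-hydroxypropyl cyclodextrin/saline was given p.o. 15 min after pretest and 1 h before test. Blinded video scoring of immobility; one-way ANOVA.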

[32] = target: Alpha2A (Homo sapiens, UniProt P08913); test: NIMH PDSP receptor binding assay; details: read-out: % Inhibition of Binding at 10 μM D-578
[33] = target: δ-opioid (Homo sapiens, UniProt P41143); test: NIMH PDSP receptor binding assay; details: read-out: % Inhibition of Binding at 10 μM D-578
[34] = target: H2 (Homo sapiens, UniProt P25021); test: NIMH PDSP receptor binding assay
[35] = target: M1 (Homo sapiens, UniProt P11229); test: biochemical; details: read-out: % Inhibition of Binding at 10 μM D-578
[36] = target: D2 (Homo sapiens, UniProt P14416); test: NIMH PDSP receptor binding assay
D2, sequence (P14416 whole entry): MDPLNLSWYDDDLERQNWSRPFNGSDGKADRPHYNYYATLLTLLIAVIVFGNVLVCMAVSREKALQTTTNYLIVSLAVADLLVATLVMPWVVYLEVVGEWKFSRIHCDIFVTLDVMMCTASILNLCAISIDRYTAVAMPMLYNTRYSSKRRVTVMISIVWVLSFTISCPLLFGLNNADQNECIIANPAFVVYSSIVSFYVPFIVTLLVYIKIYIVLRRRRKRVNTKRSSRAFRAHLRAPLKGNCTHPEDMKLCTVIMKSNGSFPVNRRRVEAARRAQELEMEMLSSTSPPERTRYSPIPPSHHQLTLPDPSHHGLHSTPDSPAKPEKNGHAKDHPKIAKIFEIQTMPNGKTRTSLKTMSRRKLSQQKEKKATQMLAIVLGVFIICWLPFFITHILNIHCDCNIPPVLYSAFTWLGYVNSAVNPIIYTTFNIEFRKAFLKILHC

[37] = target: Beta1 (Homo sapiens, UniProt P08588); test: NIMH PDSP receptor binding assay; details: read-out: % Inhibition of Binding at 10 μM D-578
[38] = target: V2 (Homo sapiens, UniProt P30518); test: NIMH PDSP receptor binding assay; details: read-out: % Inhibition of Binding at 10 μM D-578
[39] = target: D5 (Homo sapiens, UniProt P21918); test: NIMH PDSP receptor binding assay; details: read-out: % Inhibition of Binding at 10 μM D-578
[40] = target: cloned human SERT (Homo sapiens, UniProt P31645); type: cell-based
[41] = target: 5HT6 (Homo sapiens, UniProt P50406); test: NIMH PDSP receptor binding assay; details: read-out: % Inhibition of Binding at 10 μM D-578
[42] = Oral absorption and brain penetration; type: in vivo; details: unpublished data
[43] = target: 5HT2c (Homo sapiens, UniProt P28335); test: NIMH PDSP receptor binding assay
5HT2c, sequence (P28335 33-458): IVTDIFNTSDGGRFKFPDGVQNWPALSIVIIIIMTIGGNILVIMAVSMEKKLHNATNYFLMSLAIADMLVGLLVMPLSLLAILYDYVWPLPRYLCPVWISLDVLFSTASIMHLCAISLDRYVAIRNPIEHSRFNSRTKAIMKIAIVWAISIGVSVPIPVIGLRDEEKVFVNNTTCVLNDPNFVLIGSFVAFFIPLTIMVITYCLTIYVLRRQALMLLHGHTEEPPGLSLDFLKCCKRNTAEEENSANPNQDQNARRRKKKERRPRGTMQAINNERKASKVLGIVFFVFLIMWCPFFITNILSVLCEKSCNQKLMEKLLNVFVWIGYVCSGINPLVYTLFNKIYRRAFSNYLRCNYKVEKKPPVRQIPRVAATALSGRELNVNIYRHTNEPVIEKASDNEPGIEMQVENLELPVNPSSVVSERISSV

[44] = target: M2 (Homo sapiens, UniProt P08172); test: biochemical; details: read-out: % Inhibition of Binding at 10 μM D-578
[45] = target: 5HT2a (Homo sapiens, UniProt P28223); test: NIMH PDSP receptor binding assay
5HT2a, sequence (P28223 whole entry): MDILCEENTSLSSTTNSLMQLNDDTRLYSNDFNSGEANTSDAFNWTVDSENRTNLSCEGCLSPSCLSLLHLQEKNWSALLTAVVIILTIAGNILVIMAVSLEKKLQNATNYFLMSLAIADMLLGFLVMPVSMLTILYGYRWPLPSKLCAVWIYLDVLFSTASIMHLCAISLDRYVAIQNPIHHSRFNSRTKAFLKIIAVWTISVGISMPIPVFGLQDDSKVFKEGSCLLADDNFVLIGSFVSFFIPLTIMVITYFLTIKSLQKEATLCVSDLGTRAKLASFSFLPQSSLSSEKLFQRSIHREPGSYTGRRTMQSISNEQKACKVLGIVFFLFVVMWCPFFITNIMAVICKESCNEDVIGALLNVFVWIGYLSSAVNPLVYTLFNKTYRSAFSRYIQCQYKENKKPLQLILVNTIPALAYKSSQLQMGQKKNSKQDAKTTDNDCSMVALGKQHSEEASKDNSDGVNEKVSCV

[46] = system: BZP Rat Brain Site; test: NIMH PDSP receptor binding assay; details: 3H-Flunitrazepam, mean of 4 determinations
[47] = target: DAT (Rattus norvegicus, UniProt P23977); test: Inhibition of [3H]DA uptake in rat striatum synaptosomes; type: biochemical
[48] = target: SERT (Rattus norvegicus, UniProt P31652); test: Inhibition of [3H]5-HT uptake in rat cerebral cortex synaptosomes; type: biochemical
[49] = target: cloned human DAT (Homo sapiens, UniProt Q01959); test: Inhibition of [3H]DA uptake in HEK 293 cells expressing cloned human transporter; type: cell-based
[50] = target: cloned human NET (Homo sapiens, UniProt P23975); test: cell-based; type: cell-based
cloned human NET, sequence (P23975 whole entry): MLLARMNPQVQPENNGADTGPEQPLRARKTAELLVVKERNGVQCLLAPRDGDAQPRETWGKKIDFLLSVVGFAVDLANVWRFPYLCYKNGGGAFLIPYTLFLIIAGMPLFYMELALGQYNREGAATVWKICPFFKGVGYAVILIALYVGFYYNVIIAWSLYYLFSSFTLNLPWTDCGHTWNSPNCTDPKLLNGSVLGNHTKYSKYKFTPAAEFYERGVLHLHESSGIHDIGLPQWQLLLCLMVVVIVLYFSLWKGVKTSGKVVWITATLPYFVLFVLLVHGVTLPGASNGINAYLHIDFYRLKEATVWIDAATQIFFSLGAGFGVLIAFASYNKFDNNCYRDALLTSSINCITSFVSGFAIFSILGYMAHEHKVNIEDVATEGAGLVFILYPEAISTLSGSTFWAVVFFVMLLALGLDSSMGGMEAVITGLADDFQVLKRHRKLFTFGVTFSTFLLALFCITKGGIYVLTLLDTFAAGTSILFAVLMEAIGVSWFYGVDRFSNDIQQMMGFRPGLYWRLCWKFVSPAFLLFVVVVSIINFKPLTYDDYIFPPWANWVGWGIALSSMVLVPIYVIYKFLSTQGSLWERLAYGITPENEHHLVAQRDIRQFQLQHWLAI

[51] = target: 5HT1d (Homo sapiens, UniProt P28221); test: NIMH PDSP receptor binding assay
[52] = target: Alpha2C (Homo sapiens, UniProt P18825); test: NIMH PDSP receptor binding assay
Alpha2C, sequence (P18825 whole entry): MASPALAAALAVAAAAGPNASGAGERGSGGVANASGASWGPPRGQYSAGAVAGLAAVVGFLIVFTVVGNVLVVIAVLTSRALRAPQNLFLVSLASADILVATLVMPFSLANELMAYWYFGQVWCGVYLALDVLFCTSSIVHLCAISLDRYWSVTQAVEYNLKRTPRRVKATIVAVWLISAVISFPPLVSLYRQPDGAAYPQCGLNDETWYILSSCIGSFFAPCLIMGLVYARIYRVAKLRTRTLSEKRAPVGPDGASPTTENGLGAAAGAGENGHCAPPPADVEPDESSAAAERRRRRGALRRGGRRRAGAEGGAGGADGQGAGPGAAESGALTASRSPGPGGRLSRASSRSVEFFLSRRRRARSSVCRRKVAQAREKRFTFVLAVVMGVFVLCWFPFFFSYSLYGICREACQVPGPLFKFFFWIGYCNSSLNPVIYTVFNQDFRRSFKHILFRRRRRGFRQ

[53] = target: M4 (Homo sapiens, UniProt P08173); test: biochemical; type: binding
M4, sequence (P08173 whole entry): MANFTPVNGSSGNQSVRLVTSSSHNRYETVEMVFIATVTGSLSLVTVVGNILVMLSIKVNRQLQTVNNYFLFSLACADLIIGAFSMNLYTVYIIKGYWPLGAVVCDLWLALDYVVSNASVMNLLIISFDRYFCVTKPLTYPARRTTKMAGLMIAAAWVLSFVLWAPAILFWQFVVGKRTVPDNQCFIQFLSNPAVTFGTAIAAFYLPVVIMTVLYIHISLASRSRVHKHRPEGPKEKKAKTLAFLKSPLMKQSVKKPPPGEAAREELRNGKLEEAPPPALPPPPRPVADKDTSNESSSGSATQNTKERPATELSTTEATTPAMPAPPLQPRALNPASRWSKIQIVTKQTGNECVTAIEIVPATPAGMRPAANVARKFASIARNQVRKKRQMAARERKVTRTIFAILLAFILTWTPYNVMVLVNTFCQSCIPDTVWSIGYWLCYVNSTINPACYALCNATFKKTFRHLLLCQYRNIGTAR

[54] = target: H3 (Homo sapiens, UniProt Q9Y5N1); test: NIMH PDSP receptor binding assay; details: read-out: % Inhibition of Binding at 10 μM D-578
[55] = read-out: % Inhibition of Binding at 10 μM D-578

hERG channel, sequence (Q12809 whole entry): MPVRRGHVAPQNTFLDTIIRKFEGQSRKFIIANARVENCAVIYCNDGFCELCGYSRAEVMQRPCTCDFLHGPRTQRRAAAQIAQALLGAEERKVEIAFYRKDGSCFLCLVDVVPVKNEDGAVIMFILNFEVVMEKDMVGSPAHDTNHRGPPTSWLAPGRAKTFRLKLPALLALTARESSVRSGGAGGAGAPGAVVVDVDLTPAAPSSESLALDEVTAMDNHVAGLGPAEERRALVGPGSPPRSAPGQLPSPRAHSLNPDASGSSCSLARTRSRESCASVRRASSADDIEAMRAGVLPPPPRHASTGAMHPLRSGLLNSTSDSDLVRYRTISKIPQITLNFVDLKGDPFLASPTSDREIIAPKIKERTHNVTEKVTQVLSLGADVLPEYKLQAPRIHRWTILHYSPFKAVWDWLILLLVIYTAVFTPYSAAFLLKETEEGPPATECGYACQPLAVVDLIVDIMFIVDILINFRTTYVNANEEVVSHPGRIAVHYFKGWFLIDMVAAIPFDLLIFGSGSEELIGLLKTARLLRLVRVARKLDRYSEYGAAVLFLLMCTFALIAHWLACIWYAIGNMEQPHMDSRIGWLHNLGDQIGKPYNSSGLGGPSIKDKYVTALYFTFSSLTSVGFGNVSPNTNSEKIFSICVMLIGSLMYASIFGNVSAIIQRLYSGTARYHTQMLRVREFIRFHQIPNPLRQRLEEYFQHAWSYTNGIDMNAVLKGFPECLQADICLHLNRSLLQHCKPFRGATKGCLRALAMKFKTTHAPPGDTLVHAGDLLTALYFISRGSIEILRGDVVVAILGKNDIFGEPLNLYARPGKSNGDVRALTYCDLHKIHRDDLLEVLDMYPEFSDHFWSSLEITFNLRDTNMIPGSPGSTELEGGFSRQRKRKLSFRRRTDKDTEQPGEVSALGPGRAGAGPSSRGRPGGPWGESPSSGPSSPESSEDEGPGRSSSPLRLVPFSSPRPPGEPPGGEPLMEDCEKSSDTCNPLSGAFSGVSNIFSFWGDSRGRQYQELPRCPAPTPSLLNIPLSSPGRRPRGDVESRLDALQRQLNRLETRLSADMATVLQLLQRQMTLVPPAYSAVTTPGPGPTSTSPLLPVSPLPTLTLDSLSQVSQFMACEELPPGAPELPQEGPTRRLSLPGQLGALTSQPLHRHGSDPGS

Structure (SMILES): COc1cc(N)c(Cl)cc1C(=O)NC1CCN(CCCOc2ccc(F)cc2)CC1OC (stereo not shown) [Cisapride, reference compound]
- Hill Slope ([1]; human): 1.01 ± 0.07

Structure (SMILES): Nc1nc2ccc(CN[C@@H]3CO[C@H](C(c4ccc(F)cc4)c4ccc(F)cc4)C[C@H]3O)cc2s1 [D-578, (2S,4R,5R)-5-(((2-aminobenzo[d]thiazol-6-yl)methyl)amino)-2-(bis(4-fluorophenyl)methyl)tetrahydro-2H-pyran-4-ol]
- inhibition at 10 µM [2]: 44.6%
- inhibition at 10 µM [3]: 28.9%
- inhibition at 10 µM [4]: 20.9%
- Ki [5]: > 10000 nM
- inhibition at 10 µM [5, 55]: 53.1%
- inhibition at 10 µM [6]: 18.6%
- inhibition at 10 µM [7]: 8.5%
- inhibition at 10 µM [8]: 2.4%
- Ki [9]: > 10000 nM
- inhibition at 10 µM [9, 55]: 84.4%
- inhibition at 10 µM [10]: 11%
- inhibition at 10 µM [11]: 19.9%
- inhibition at 10 µM [12]: 6.3%
- inhibition at 10 µM [13]: 38.3%
- Ki [14]: 2700 nM
- inhibition at 10 µM [14, 55]: 59.8%
- inhibition at 10 µM [15]: 11%
- Freezing behavior during the extinction retention session (SPS-induced deficit) [16]: froze significantly less
- Freezing behavior during the extinction session (SPS-induced deficit) [16]: froze less
- Shock reactivity during acquisition compared to the control group [16]: no effect
- Ki [17]: 2610 nM
- inhibition at 10 µM [17, 55]: 56.4%
- inhibition at 10 µM [18]: 24.7%
- Ki [19]: 425 nM
- inhibition at 10 µM [19, 55]: 80.3%
- inhibition at 10 µM [20]: 7.8%
- inhibition at 10 µM [21]: 52.8%
- Locomotor activity, distance travelled vs vehicle [22]: not significantly different from vehicle
- Ki [23]: 1390 nM
- inhibition at 10 µM [23, 55]: 68.9%
- % Inhibition of Binding at 10 μM D-578 [24]: 2.3%
- inhibition at 10 µM [25]: 13.6%
- inhibition at 10 µM [26]: 35.2%
- Ki [27]: > 10000 nM
- inhibition at 10 µM [27, 55]: 59.4%
- inhibition at 10 µM [28]: 10.6%
- inhibition at 10 µM [29]: 7.5%
- inhibition at 10 µM [30]: 11.7%
- Inhibition of the hERG channel (in words) ([1]; Thallium flux assay): almost no inhibition
- Hill Slope ([1]; Tl+ flux assay, inhibition of hERG channel): 1.471 ± 0.23
- Immobility in the rat forced swimming test compared to vehicle ([31]; 10 mg/kg p.o.): significantly reduced
- Immobility in the rat forced swimming test compared to vehicle ([31]; 15 mg/kg p.o.): significantly reduced
- Reduction of immobility compared to control ([31]; 25 mg/kg PO, forced swimming test in rats): greater than 90%
- Immobility in the rat forced swimming test compared to vehicle ([31]; 25 mg/kg p.o.): marked reduction of immobility
- inhibition at 10 µM [32]: 22.6%
- inhibition at 10 µM [33]: 24.1%
- Ki [34]: 42 nM
- inhibition at 10 µM [34, 55]: 94.1%
- inhibition at 10 µM [35]: 97.2%
- Ki [36]: 773 nM
- inhibition at 10 µM [36, 55]: 62.3%
- inhibition at 10 µM [37]: 45.6%
- inhibition at 10 µM [38]: 21%
- inhibition at 10 µM [39]: 37.4%
- Ki [40]: 20.6 ± 3.8 nM
- inhibition at 10 µM [41]: 12.8%
- Oral absorption and brain penetration [42]: gets absorbed orally and penetrates into the brain well
- Ki [43]: 73 nM
- inhibition at 10 µM [43, 55]: 96.3%
- inhibition at 10 µM [44]: 20.9%
- Ki [45]: 1640 nM
- inhibition at 10 µM [45, 55]: 62.5%
- % Inhibition of Binding at 10 μM D-578 [46]: 28.8%
- Ki [47]: 16.2 ± 2 nM
- Ki [48]: 16.2 ± 1.5 nM
- Ki [49]: 29.6 ± 6.95 nM
- Ki [50]: 6.1 ± 1.14 nM
- Times more potent at NET compared to DAT and SERT ([50]; cloned human transporters): 3-4 times
- Ki [51]: 702 nM
- inhibition at 10 µM [51, 55]: 72%
- Ki [52]: 2010 nM
- inhibition at 10 µM [52, 55]: 72%
- Ki [53]: > 10000 nM
- inhibition at 10 µM [53, 55]: 55%
- inhibition at 10 µM [54]: 19.6%

Structure (SMILES): Fc1ccc([C@@H]2CCNC[C@H]2COc2ccc3c(c2)OCO3)cc1 [paroxetine, reference compound]
- Freezing behavior during the extinction retention session (SPS-induced deficit) [16]: did not reverse
- Freezing behavior during the extinction session (SPS-induced deficit) [16]: did not reverse
- Shock reactivity during acquisition compared to the control group [16]: no effect
